Data: ChEMBL document CHEMBL3286260, “Guanidine-based α2-adrenoceptor ligands: Towards selective antagonist activity” (Eur J Med Chem, 2014)
The source made the active and inactive calls. The rule behind the calls is not given here.

What was measured:
[1] = biological target: T1, Alpha-2A adrenergic receptor (Homo sapiens, UniProt P08913); assay: Displacement of [3H]RX821002 from alpha2-adrenergic receptor in prefrontal cortex of human brain after 30 mins by liquid scintillation spectrometric analysis; format: tissue-based
T1 sequence (P08913 whole entry): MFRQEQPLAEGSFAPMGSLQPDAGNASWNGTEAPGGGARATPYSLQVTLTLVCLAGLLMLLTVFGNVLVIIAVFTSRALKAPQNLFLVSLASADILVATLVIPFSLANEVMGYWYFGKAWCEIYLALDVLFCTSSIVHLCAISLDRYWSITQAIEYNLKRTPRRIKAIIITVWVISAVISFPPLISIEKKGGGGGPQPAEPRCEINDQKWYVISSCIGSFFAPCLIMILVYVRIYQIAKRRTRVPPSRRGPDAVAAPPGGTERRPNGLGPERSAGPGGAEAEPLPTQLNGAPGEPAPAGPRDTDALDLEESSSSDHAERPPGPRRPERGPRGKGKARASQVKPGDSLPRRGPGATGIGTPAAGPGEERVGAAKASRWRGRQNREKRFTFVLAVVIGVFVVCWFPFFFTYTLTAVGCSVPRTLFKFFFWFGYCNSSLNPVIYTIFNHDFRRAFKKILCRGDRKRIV

[2] = biological target: T2, Alpha-2A adrenergic receptor (Homo sapiens) (UniProt P08913); assay: Antagonist activity at alpha2-adrenergic receptor in prefrontal cortex of human brain assessed as increase in UK14304 EC50 for [35S]GTPgammaS binding after 120 mins by liquid scintillation spectrometric analysis; format: functional, tissue-based
T2 sequence (whole entry): T1 sequence (P08913 whole entry)
Procedure, shortened: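 Same [35S]GTPγS membrane assay (120 min, 30 °C, 0.5 nM radioligand, Mg/Na/GDP buffer pH 7.4). UK14304 concentration–response curves (10^-13 to 10^-4 M) run with or without test compound at 10^-5 M. Shift in agonist EC50 taken as the measure of antagonism. Bound label counted by liquid scintillation.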

[3] = biological target: T2, Alpha-2A adrenergic receptor (Homo sapiens); assay: Antagonist activity at alpha2-adrenergic receptor in prefrontal cortex of human brain assessed as effect on [35S]GTPgammaS binding after 120 mins by liquid scintillation spectrometric analysis; format: functional, tissue-based

SMILES | Ki [1] | Activity [2] | Activity [3]
c1coc(C2CN/C(=N/c3ccc4c(c3)OCO4)N2)c1 (centres undefined) | 1700 nM |  | 
CCOc1ccc(NC(=N)NCCO)cc1 | 19100 nM |  | 
CCOc1ccc(N=C2NCCN2)cc1 | 79.4 nM | Active | Active
CCNc1ccc(/N=C2/NCC(c3ccco3)N2)cc1 (centres undefined) | 2190 nM |  | 
CN(C)c1ccc(NC(=N)Nc2ccccc2)cc1 | 389 nM | Active | Active
c1coc(C2CN/C(=N/c3ccc4c(c3)CCCC4)N2)c1 (centres undefined) | 692 nM |  | Active
COC1(C2=NCCN2)COc2ccccc2O1 (centres undefined) | 1.91 nM |  | 
CC1CN/C(=N/c2ccc3c(c2)OCO3)N1 (centres undefined) | 2340 nM |  | 
CCNc1ccc(NC(=N)NCCO)cc1 | 18600 nM |  | 
N=C(Nc1ccccc1)Nc1ccc2c(c1)CCCC2 | 263 nM | Active | Active
CN(C)c1ccc(/N=C(/N)NCc2ccco2)cc1 | 214 nM | Active | Active
CCOc1ccc(NC(=N)Nc2ccccc2)cc1 | 2240 nM |  | 
N=C(NCCO)Nc1ccc2c(c1)CCCC2 | 1740 nM |  | 
CCNc1ccc(NC(=N)Nc2ccccc2)cc1 | 4900 nM |  | 
CCOc1ccc(/N=C2/NCC(C)N2)cc1 (centres undefined) | 14100 nM |  | 
CCOc1ccc(/N=C(/N)NCc2ccco2)cc1 | 1480 nM |  | Active
N=C(NCc1ccco1)Nc1ccc2c(c1)CCCC2 | 513 nM |  | Active

SMILES | Ki [1] | Activity [2] | Activity [3]
CCCNC(=N)Nc1ccc2c(c1)OCO2 | 15100 nM |  | 
CCOc1ccc(/N=C2/NCC(c3ccco3)N2)cc1 (centres undefined) | 2630 nM |  | 
CCNc1ccc(/N=C(/N)NCc2ccco2)cc1 | 1070 nM |  | Active
CCCNC(=N)Nc1ccc2c(c1)CCCC2 | 676 nM |  | Active
CCCNC(=N)Nc1ccc(OCC)cc1 | 4270 nM |  | Active
N=C(NCCO)Nc1ccc2c(c1)OCO2 | 11700 nM |  | Active
CN(C)c1ccc(NC(=N)NCCO)cc1 | 1860 nM |  | Active
CCCNC(=N)Nc1ccc(NCC)cc1 | 8320 nM |  | 
CC1CN/C(=N/c2ccc(N(C)C)cc2)N1 (centres undefined) | 3310 nM |  | 
CN(C)c1ccc(/N=C2/NCC(c3ccco3)N2)cc1 (centres undefined) | 1320 nM |  | 
N=C(Nc1ccccc1)Nc1ccc2c(c1)OCO2 | 4370 nM |  | 
CCCNC(=N)Nc1ccc(N(C)C)cc1 | 1120 nM |  | Active
CCNc1ccc(/N=C2/NCC(C)N2)cc1 (centres undefined) | 12300 nM |  | 
N=C(NCc1ccco1)Nc1ccc2c(c1)OCO2 | 1510 nM |  | Active
CC1CN/C(=N/c2ccc3c(c2)CCCC3)N1 (centres undefined) | 1000 nM |  | Active
CCOc1ccc(NC(=N)N)cc1 | 141 nM | Active | Active
